Sampled rows, rich in hits. Any-hit rate of the full collection: about 0.75%.
ASAP1 GAP inh: inhibitors of human ASAP1 ArfGAP activity, primary screen, biochemical, fluorescence polarization | Arf-GAP with SH3 domain, ANK repeat and PH domain-containing protein 1 (Homo sapiens), … | ASAP1-stimulated ARF1 GTP hydrolysis, GDP FP detection | inhibition, % at 16.5 µM | actives 0.19% (n = 360,000) | AID 624377, 2012; in the data active means inhibition above about 25%
Target sequence (Q9ULH1 325-724 limits assumed): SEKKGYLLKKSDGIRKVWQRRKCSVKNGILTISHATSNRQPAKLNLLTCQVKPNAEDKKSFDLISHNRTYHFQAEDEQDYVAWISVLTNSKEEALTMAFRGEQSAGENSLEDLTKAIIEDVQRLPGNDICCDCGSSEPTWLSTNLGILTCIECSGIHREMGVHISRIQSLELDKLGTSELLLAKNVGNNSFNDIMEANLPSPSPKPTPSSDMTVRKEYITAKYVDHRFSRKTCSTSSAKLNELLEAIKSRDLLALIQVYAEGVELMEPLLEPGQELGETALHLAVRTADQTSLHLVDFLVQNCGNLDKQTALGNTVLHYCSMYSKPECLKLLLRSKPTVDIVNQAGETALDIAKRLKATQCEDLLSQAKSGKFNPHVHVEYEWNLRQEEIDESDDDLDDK
ZTA DNA inh: counter-screen for EBNA-1 inhibitors: inhibitors of Epstein-Barr virus ZTA | P03206 | ZTA-DNA binding, fluorescence polarization | inhibition, % at 11 µM | actives 0.15% (n = 320,000) | AID 2234; in the data active means inhibition above about 33%
ARFGAP1 inhibitor: inhibitors of rat ARFGAP1 GAP activity, primary screen, biochemical, fluorescence polarization, GDP tracer; Arfgap1-stimulated ARF1 GTP hydrolysis, GDP FP detection; inhibition, % at 16.5 µM; actives 0.26% (n = 360,000); AID 651572, 2012;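 active means inhibition above a per-plate limit, mean inhibition of low control wells plus 3 SD, cut at about 25% in these data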
Target sequence (Q62848 1-136 limits assumed): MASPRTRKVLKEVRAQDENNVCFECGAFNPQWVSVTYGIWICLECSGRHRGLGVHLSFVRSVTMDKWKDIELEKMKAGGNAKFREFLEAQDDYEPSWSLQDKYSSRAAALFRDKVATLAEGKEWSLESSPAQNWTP
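Replicates: Single well per compound | Assay system: Truncated rat Arfgap1 GAP domain | Control set: No-Arfgap1 wells (100%) versus DMSO full-reaction wells (0%) | Times: Enzyme reaction 120 min at 25 °C after 20 min preincubation | Reagent: Human ARF1(Δ1-17)-GTP substrate | Measured by: Tracer-displacement fluorescence polarization with EDTA stop, 620/688 nm | Measure: Percent inhibition of Arfgap1-stimulated GTP hydrolysis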
EBNA-1 inh: EBNA-1 DNA-binding inhibitors, primary screen, biochemical, fluorescence polarization; actives 0.34% (n = 300,000); inhibition, % at 14.8 µM; in the data active means inhibition above about 28%
ARFGAP1 inh conf: ARFGAP1 inhibitor hit confirmation, biochemical, fluorescence polarization, triplicate; shares compounds with ARFGAP1 inhibitor; ARFGAP1-stimulated ARF1 GTP hydrolysis, GDP tracer FP; inhibition, % at 16.5 µM; actives 30% (n = 890);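 active means average inhibition over triplicates above the hit cutoff set in the earlier primary screen, cut at about 25% in these data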
Large screens that a line does not name were inactive (follow-up assays come after a bar, where shown).

S=c1[nH]nc(Cc2cccs2)n1-c1cccc2ccccc12	none
C[C@@H]1CN([C@@H](C)CO)C(=O)CCCn2cc(nn2)CO[C@H]1CN(C)C(=O)NC1CCCCC1	none (no result: ZTA DNA inh, EBNA-1 inh)
C[C@H](O)[C@@H]1C(=O)N2CCc3c([nH]c4c(-c5ccccc5)cccc34)[C@@H]2C[C@@H]1N(C)C(=S)Nc1ccc(C#N)cc1	none (no result: ZTA DNA inh, EBNA-1 inh)
COc1cc(C(=O)NC(=S)Nc2ccc(NC(=O)c3ccco3)cc2)cc(OC)c1OC	none
O=C(NNC(=S)Nc1ccc(Cl)c(Cl)c1)c1ccccn1	ARFGAP1 inhibitor 26 | ARFGAP1 inh conf inactive
CC(=O)Nc1cccc(NC(=O)Cc2cccs2)c1	none
O=C(O)c1ccc(NC(=O)c2cccc(S(=O)(=O)Nc3ccc(C(=O)O)cc3)c2)cc1	none
Cc1ccc(S(=O)(=O)NCCCNc2ccc([N+](=O)[O-])cc2)cc1	none
CCC1CCC2(CC1)NC(=O)N(CC(=O)Nc1cccc(S(=O)(=O)N(C)c3ccccc3)c1)C2=O (configuration not stated)	ARFGAP1 inhibitor 41 (no result: EBNA-1 inh) | ARFGAP1 inh conf inactive
COc1ccc(C(=O)N2CCC(C)(C(=O)O)C2)c(OC)c1 (configuration not stated)	ARFGAP1 inhibitor 26 (no result: ZTA DNA inh, EBNA-1 inh) | ARFGAP1 inh conf inactive
COC(=O)C1=C(C)N(Cc2ccc(F)cc2)C(=S)NC1c1ccc(Cl)cc1 (configuration not stated)	none (no result: ZTA DNA inh, EBNA-1 inh)
Nc1nonc1-c1nc2ccccc2n1Cc1ccc(Cl)cc1	ARFGAP1 inhibitor 25 | ARFGAP1 inh conf inactive
N#Cc1ccc(S(=O)(=O)NC(=O)[C@H]2O[C@@H](n3ccc(=O)[nH]c3=O)[C@H](O)[C@@H]2O)cc1	none (no result: ZTA DNA inh, EBNA-1 inh)
C[C@@H]1ON(C)[C@H]2C[C@H]3c4[nH]c5c(-c6ccccc6F)cccc5c4CCN3C(=O)[C@@H]12	none (no result: ZTA DNA inh, EBNA-1 inh)
CCc1cccc(C)c1NC(=O)CSc1nnc(CCCOc2ccc(Cl)cc2Cl)n1C	ARFGAP1 inhibitor 25 | ARFGAP1 inh conf inactive
O=C(Nc1cccc(Cl)c1)Nc1sccc1-c1nc2ccccc2s1	ARFGAP1 inhibitor 27 | ARFGAP1 inh conf inactive
CCOc1cc(OCC)cc(C(=O)N2CCC[C@@H]2C(=O)N2CCC[C@H]2C(=O)NCc2ccccc2)c1	none (no result: ZTA DNA inh, EBNA-1 inh)
COc1ccc(NC(=O)c2c3c(nc4ccccc24)CCN(Cc2ccccc2)C3)c(OC)c1	ARFGAP1 inhibitor 25 | ARFGAP1 inh conf inactive
Cc1ccc(S(=O)(=O)Nc2ccccc2-c2ccccc2NS(=O)(=O)c2ccc(C)cc2)cc1	none
O=C(N/N=C/c1ccc(O)cc1)c1[nH]c2ccc(Br)cc2c1-c1ccccc1	none
C[C@H]1CN(C(=O)OC(C)(C)C)CCN1c1ccc(N2CC[C@H](O)C2)c(C#N)c1	none (no result: ZTA DNA inh, EBNA-1 inh)
Cc1onc(-c2ccccc2Cl)c1C(=O)N1CCC(C(N)=O)CC1	ARFGAP1 inhibitor 32 (no result: ZTA DNA inh, EBNA-1 inh) | ARFGAP1 inh conf inactive
Cc1ccccc1OCC(=O)N(Cc1cccs1)C1CCS(=O)(=O)C1 (configuration not stated)	ARFGAP1 inhibitor 25 | ARFGAP1 inh conf inactive
O=C(COC(=O)c1ccc(F)cc1F)Nc1ccc(S(=O)(=O)N2CCOCC2)cc1	none (no result: ZTA DNA inh, EBNA-1 inh)
CCN1C(=O)N(C)C(N(O)C(=O)NC)C1(C)C (configuration not stated)	ARFGAP1 inhibitor 26 | ARFGAP1 inh conf inactive
Fc1ccc2cc(C3=CCCCC3)ncc2c1	none (no result: ZTA DNA inh, EBNA-1 inh)
COc1ccc(CCN2C(=O)NC(NC(=O)CC(C)C)(C(F)(F)F)C2=O)cc1OC (configuration not stated)	ARFGAP1 inhibitor 28 | ARFGAP1 inh conf inactive
COc1ccc(O)c(/C=N/NC(=O)c2ccc(CSc3nc(C)cc(C)n3)cc2)c1	ARFGAP1 inhibitor 30 | ARFGAP1 inh conf 33
Cc1ccc(S(=O)(=O)N2CC3=C(c4ccccc4)CC4(C)C(=O)C(C)(C)CC4=C3C2)cc1 (configuration not stated)	none (no result: ZTA DNA inh, EBNA-1 inh)
O=C(O)/C=C/c1cn(Cc2ccccc2)nc1-c1ccccc1	none
COc1ccc(-c2cc3cc(OC)c(OC)cc3cn2)cc1	ARFGAP1 inhibitor 29 (no result: ZTA DNA inh, EBNA-1 inh) | ARFGAP1 inh conf 31
COc1cc2cc(C(=O)N/N=C/c3ccc(F)cc3)[nH]c2cc1OC	none
Cc1ccc([C@H]2C[C@]34CN(Cc5ccccc5)S(=O)(=O)[C@H]3C[C@H]2O4)cc1	none (no result: ZTA DNA inh, EBNA-1 inh)
COc1ccccc1-c1oc2ccccc2c1-c1ccc2cc[nH]c2c1	ARFGAP1 inhibitor 26 (no result: EBNA-1 inh) | ARFGAP1 inh conf inactive
Cc1cc(C(=O)O)n(C(C)(C)C)n1	ARFGAP1 inhibitor 27 | ARFGAP1 inh conf inactive
CC(C)CN(C(=O)CSc1nnc(-c2cccs2)n1C1CC1)C1CCS(=O)(=O)C1 (configuration not stated)	ARFGAP1 inhibitor 27 (no result: ZTA DNA inh, EBNA-1 inh) | ARFGAP1 inh conf inactive
COC(=O)c1c(NC(=O)C2CC=CCC2C(=O)O)sc(C(N)=O)c1C (configuration not stated)	ARFGAP1 inhibitor 25 | ARFGAP1 inh conf inactive
CSc1nc2c(=O)[nH]cnc2s1	none (no result: ZTA DNA inh, EBNA-1 inh)
O=C(Nc1ccncc1)c1cn(-c2ccccc2)nc1-c1cccs1	ARFGAP1 inhibitor 26 | ARFGAP1 inh conf inactive
COc1cccc(C(=O)NNC2OC(CO)C(O)C2O)c1 (configuration not stated)	ARFGAP1 inhibitor 42 | ARFGAP1 inh conf inactive
CN(CC(=O)NCC1CCCO1)S(=O)(=O)c1ccc2ccccc2c1 (configuration not stated)	ARFGAP1 inhibitor 32 (no result: ZTA DNA inh, EBNA-1 inh) | ARFGAP1 inh conf inactive
Cc1ccc(S(=O)(=O)Nc2ccccc2C(O)c2ccccc2)cc1 (configuration not stated)	ARFGAP1 inhibitor 26 | ARFGAP1 inh conf inactive
C=C(C)C(O)Cc1c(OC)ccc(C(=O)/C=C/c2ccc(O)cc2)c1O (configuration not stated)	none (no result: ZTA DNA inh, EBNA-1 inh)
COC(=O)c1cc2c(c3c4cc(F)ccc4n(S(=O)(=O)c4cccc(C)c4)c13)C(=O)N(C)C2	none (no result: ZTA DNA inh, EBNA-1 inh)
COC(=O)[C@]12C[C@H](CC(=O)NCCC(C)C)C(=O)N(Cc3ccccc3)C1=C[C@H](C(C)C)O[C@@H]2C1CC1	none (no result: ZTA DNA inh, EBNA-1 inh)
Cc1ccc(C(C)C)c(OCc2ccc(C(=O)N/N=C/c3ccc(O)cc3O)cc2)c1	ARFGAP1 inhibitor 30 | ARFGAP1 inh conf 32
Cc1ccc(NC(=O)c2cccc(S(=O)(=O)NCc3ccccc3)c2)nc1	ARFGAP1 inhibitor 35 | ARFGAP1 inh conf inactive
O=C(NC(C(=O)N1CCCC1C(=O)NC1CCCC1)c1ccccc1)c1cccs1 (configuration not stated)	none (no result: ZTA DNA inh, EBNA-1 inh)
COc1cc2c3nnc(-c4ccc(F)cc4)c-3cn(Cc3ccc(C)cc3)c2cc1OC	ARFGAP1 inhibitor 39 | ARFGAP1 inh conf 48
CC(NC1=CC(=O)c2cccnc2C1=O)C(O)c1ccccc1 (configuration not stated)	ARFGAP1 inhibitor 27 (no result: ZTA DNA inh, EBNA-1 inh) | ARFGAP1 inh conf inactive
Cc1ccc(S(=O)(=O)N(C)c2cccc3c2S(=O)(=O)N([C@H](C)c2ccccc2)C[C@@H](COCc2ccccc2)O3)cc1	none (no result: ZTA DNA inh, EBNA-1 inh)
O=C(N/N=C/c1cc(Cl)cc([N+](=O)[O-])c1O)c1ccc2c(c1)OCO2	none
